Laboratory results published in ChEMBL document CHEMBL4765336, “Discovery of coumarin derivatives as potent and selective cyclin-dependent kinase 9 (CDK9) inhibitors with high antitumour activity” (Eur J Med Chem, 2020).
pIC50: −log10 of the molar value.

What was measured:
Format in all cases: protein-complex assay
[1] = target: Cyclin-dependent kinase 1/cyclin B1 (Homo sapiens, UniProt P06493); experiment: Inhibition of CDK1/Cyclin B (unknown origin) preincubated for 20 mins followed by ATP addition and measured after 120 mins in presence of [33P-gamma] ATP by hotspot kinase assay
Sequence of Cyclin-dependent kinase 1/cyclin B1 (P06493 whole entry): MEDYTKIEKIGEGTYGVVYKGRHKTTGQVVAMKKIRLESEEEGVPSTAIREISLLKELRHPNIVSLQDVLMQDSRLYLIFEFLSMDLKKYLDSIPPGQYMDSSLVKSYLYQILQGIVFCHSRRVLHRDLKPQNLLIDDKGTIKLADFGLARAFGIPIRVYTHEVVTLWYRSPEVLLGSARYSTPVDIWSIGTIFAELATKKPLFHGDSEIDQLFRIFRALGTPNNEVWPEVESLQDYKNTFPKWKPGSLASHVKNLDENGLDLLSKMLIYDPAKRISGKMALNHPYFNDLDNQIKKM
Sequence of Cyclin-dependent kinase 1/cyclin B1 (P14635 whole entry, further chain): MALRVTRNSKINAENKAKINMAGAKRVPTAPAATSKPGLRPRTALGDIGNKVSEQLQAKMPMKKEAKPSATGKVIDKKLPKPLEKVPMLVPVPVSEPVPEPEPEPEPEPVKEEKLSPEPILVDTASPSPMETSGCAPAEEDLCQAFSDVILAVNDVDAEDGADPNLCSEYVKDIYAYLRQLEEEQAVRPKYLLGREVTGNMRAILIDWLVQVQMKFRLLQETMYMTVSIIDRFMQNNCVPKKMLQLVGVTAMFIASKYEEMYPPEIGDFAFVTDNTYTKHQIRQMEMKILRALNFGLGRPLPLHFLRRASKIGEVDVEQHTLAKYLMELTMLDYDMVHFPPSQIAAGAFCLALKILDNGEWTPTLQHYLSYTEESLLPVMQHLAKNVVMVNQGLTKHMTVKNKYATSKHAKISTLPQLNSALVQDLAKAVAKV
Outline: (§1)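 Radiometric filter-binding assay: kinase and substrate in 20 mM Hepes pH 7.5, 10 mM MgCl2, 1 mM EGTA, 0.02% Brij35, 0.02 mg/mL BSA, 0.1 mM Na3VO4, 2 mM DTT, 1% DMSO. Compound (top 1/10/27 μM, 3-fold serial dilutions) preincubated 20 min at 25 °C. ATP plus [γ-33P]ATP added to 10 μM final, reacted 120 min at 25 °C. IC50 from curve fit, duplicate mean.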

[2] = target: Cyclin-dependent kinase 7/ cyclin H (Homo sapiens, UniProt P50613); experiment: Inhibition of CDK7/Cyclin H (unknown origin) preincubated for 20 mins followed by ATP addition and measured after 120 mins in presence of [33P-gamma] ATP by hotspot kinase assay; outline: as §1
Sequence of Cyclin-dependent kinase 7/ cyclin H (P51946 whole entry): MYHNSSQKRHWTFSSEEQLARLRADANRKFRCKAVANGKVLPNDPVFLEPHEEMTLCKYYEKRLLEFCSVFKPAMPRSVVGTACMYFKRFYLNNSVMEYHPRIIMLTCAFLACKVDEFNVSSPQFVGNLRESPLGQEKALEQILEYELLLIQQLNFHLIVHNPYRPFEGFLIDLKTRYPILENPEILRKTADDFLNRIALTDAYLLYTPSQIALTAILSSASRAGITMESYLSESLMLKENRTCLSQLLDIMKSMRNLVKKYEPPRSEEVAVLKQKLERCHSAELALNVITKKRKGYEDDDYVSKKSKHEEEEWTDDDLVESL
Sequence of Cyclin-dependent kinase 7/ cyclin H (P50613 whole entry): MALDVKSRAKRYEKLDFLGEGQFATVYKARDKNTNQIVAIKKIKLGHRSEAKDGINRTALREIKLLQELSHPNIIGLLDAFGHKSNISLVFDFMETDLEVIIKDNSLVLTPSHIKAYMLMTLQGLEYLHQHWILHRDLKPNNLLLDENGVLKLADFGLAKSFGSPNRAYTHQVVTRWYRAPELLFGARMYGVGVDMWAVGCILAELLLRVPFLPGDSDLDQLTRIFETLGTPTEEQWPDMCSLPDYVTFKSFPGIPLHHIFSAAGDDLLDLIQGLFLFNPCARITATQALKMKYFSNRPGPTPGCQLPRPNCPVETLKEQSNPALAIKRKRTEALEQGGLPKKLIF

CDK8/Cyclin C = CDK8/Cyclin C (Homo sapiens, UniProt P49336); experiment: Inhibition of CDK8/Cyclin C (unknown origin) preincubated for 20 mins followed by ATP addition and measured after 120 mins in presence of [33P-gamma] ATP by hotspot kinase assay; outline: as §1
Sequence of CDK8/Cyclin C (P49336 whole entry): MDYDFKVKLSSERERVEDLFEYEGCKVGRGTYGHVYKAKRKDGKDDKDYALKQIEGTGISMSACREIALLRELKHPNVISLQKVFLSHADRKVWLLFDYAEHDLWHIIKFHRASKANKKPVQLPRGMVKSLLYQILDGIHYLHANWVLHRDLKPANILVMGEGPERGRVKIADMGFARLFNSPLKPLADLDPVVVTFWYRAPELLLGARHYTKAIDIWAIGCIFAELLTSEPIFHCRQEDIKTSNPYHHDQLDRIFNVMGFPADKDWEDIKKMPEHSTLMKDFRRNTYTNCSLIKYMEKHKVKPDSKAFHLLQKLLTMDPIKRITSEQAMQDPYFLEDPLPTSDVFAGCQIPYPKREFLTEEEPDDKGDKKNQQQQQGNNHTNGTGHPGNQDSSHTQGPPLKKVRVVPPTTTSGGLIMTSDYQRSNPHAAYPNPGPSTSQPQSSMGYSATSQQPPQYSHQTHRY
Sequence of CDK8/Cyclin C (P24863 whole entry, further chain): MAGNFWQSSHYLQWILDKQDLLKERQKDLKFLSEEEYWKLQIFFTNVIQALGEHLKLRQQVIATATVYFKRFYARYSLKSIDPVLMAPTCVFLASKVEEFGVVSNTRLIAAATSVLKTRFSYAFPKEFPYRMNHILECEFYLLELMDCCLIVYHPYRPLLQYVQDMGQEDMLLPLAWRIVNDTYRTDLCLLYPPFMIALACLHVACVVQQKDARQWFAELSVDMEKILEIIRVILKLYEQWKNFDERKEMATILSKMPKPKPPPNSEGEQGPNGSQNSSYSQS

`COc1cc(F)ccc1-c1nc(Nc2ccc3c(N4CCOCC4)c(C(C)=O)c(=O)oc3c2)ncc1F` gave a pIC50 [1] of 5.71, a pIC50 [2] of 4.78 and a pIC50 (CDK8/Cyclin C) of 5.19.
